Published values of several laboratories.
Lines come from different studies, so protocols differ.
Prostate-specific antigen: Prostate-specific antigen (Homo sapiens, UniProt P07288)
SIGMAR1: Sigma non-opioid intracellular receptor 1 (SIGMAR1, Cavia porcellus, UniProt Q60492)
TMEM97: Sigma intracellular receptor 2 (TMEM97, Homo sapiens, UniProt Q5BJF2)
CASP7: Caspase-7 (CASP7, Homo sapiens, UniProt P55210)
ADRA1D: Alpha-1D adrenergic receptor (ADRA1D, Homo sapiens, UniProt P25100)

Structure (SMILES) | target | effect on | mode | technique | pH | setting | Ki
CCCC[C@H](NC(=O)[C@H](CCCCN)NC(=O)[C@H](CO)NC(=O)[C@H](CO)NC(=O)OCc1ccccc1)C(=O)N[C@@H](Cc1ccccc1)B(O)O | Prostate-specific antigen | enzyme activity | inhibitor | fluorescence | pH 7.8 |  | 0.165 µM
O=C(NCCN1CCCCC1)c1ccc(O)c(Br)c1 | SIGMAR1 | ligand displacement |  | radioligand |  | cell membranes | > 10 µM
O=C(CN(CCCCI)CCCN1CCN(C2CCCCC2)CC1)Nc1ccc(C(=O)c2ccccc2)cc1 | TMEM97 | ligand displacement |  | radioligand |  | cell membranes | 0.045 µM
CCCC[C@H](NC(=O)[C@H](CCC(N)=O)NC(=O)[C@H](CO)NC(=O)CCCCCN)C(=O)N[C@@H](CCCBr)B(O)O | Prostate-specific antigen | enzyme activity | inhibitor | fluorescence | pH 7.8 |  | 0.302 µM
Cc1cc(Oc2nccc3c2ccn3C)ccc1-c1c(C)c(=O)[nH]c(=O)n1C | Muscarinic acetylcholine receptor M3 (CHRM3, Homo sapiens, UniProt P20309) | ligand displacement |  | radioligand |  |  | 4.2 µM
C[C@@H]1O[C@H](CNS(=O)(=O)c2ccc(CCn3cc(CN4CCN(c5cc6c(cc5F)c(=O)c(C(=O)O)cn6C5CC5)CC4)nn3)s2)[C@@H](O)[C@H](O)[C@@H]1O | Fucose-binding lectin PA-IIL (lecB, Pseudomonas aeruginosa, UniProt Q9HYN5) | ligand displacement |  | FP |  |  | 0.82 µM
O=c1c(O)c(-c2cc(O)c(O)c(O)c2)oc2cc(O)cc(O)c12 | CASP7 | enzyme activity | inhibitor | fluorescence |  |  | 65.9 µM
CCCC[C@H](NC(=O)[C@H](CCC(N)=O)NC(=O)[C@H](CO)NC(=O)C[C@@H](Cc1ccc2ccccc2c1)NC(=O)CCCCCN)C(=O)N[C@@H](Cc1ccccc1)B(O)O | Prostate-specific antigen | enzyme activity | inhibitor | fluorescence | pH 7.8 |  | 0.229 µM
O=C1c2ccccc2CCN1CCCCN1CCN(c2cccc(Cl)c2Cl)CC1 | ADRA1D | ligand displacement |  | radioligand |  |  | 0.0784 µM
CCCn1nc(C(=O)N2CCCCC2)c2c1CCC(Nc1ccc(Oc3ccccc3)cc1)C2 (stereo not shown) | TMEM97 | ligand displacement |  | radioligand |  |  | 0.31 µM
COc1ccc(CO[C@H]2CCCN(Cc3cccc(C)c3)C2)cc1F | TMEM97 | ligand displacement |  | radioligand |  | cell membranes | 0.04 µM
O[C@@H]1[C@H](O)[C@@H]2C[C@@H]2[C@H]1n1cnc2c(NCc3cccc(Cl)c3)nc(C#Cc3ccccc3)nc21 | SIGMAR1 | ligand displacement |  | radioligand |  |  | 7.66 µM
O=C(NCCN1CCCCC1)c1cc(Br)ccc1OCCCF | SIGMAR1 | ligand displacement |  | radioligand |  | cell membranes | 0.0529 µM
O=C(c1ccc(CNCCCN2CCN(C3CCCCC3)CC2)cc1)c1ccc([N+](=O)[O-])cc1 | TMEM97 | ligand displacement |  | radioligand |  | cell membranes | 0.033 µM
O=C(NCCN1CCCCC1)c1ccc(OCCCF)c(Br)c1 | SIGMAR1 | ligand displacement |  | radioligand |  | cell membranes | 0.0233 µM
CCCn1nc(C(=O)N2CCCCC2)c2c1CCC(N1CCC(c3ccncc3)CC1)C2 (stereo not shown) | TMEM97 | ligand displacement |  | radioligand |  |  | 0.016 µM

Structure (SMILES) | target | effect on | mode | technique | pH | setting | Ki
CCCC[C@H](NC(=O)[C@H](CCC(N)=O)NC(=O)[C@H](CO)NC(=O)[C@H](CO)NC(=O)CCCCCN)C(=O)N[C@@H](CC(C)C)B(O)O | Prostate-specific antigen | enzyme activity | inhibitor | fluorescence | pH 7.8 |  | 0.0431 µM
O=C1c2ccccc2CCCN1CCCCN1CCN(c2ccccn2)CC1 | ADRA1D | ligand displacement |  | radioligand |  |  | 0.98 µM
CC(C)(C)Oc1cc(CCC(C)(C)N2Cc3ccc(S(C)(=O)=O)cc3C2)ccc1O | TMEM97 | ligand displacement |  | radioligand |  | cell membranes | 0.0085 µM
CN(Cc1ccc(NC(=O)C2=Cc3cc(-c4ccc(OCCCF)cc4)ccc3CCC2)cc1)C1CCOCC1 | SIGMAR1 | ligand displacement |  | radioligand |  |  | 1 µM
C#CCN(CCCN1CCN(C2CCCCC2)CC1)c1ccc(C(=O)c2ccccc2)cc1 | TMEM97 | ligand displacement |  | radioligand |  | cell membranes | 0.0777 µM
CCCCN1CCC(COC(=O)c2ccc(N)c(OCF)c2)CC1 | ADRA1D | cell-free assay |  | radioligand |  |  | > 10 µM
O=c1c(O)c(-c2ccc(O)cc2)oc2cc(O)cc(O)c12 | CASP7 | enzyme activity | inhibitor | fluorescence |  |  | > 300 µM
CCCn1nc(C(=O)N2CCCCC2)c2c1CCC(NCCc1ccncc1)C2 (stereo not shown) | TMEM97 | ligand displacement |  | radioligand |  |  | > 10 µM
O=C(c1ccc(CNCCCN2CCN(c3ccc(F)cc3)CC2)cc1)c1ccc([N+](=O)[O-])cc1 | TMEM97 | ligand displacement |  | radioligand |  | cell membranes | 0.034 µM
CCOC(=O)[C@@]12C[C@@H]1[C@@H](n1cnc3c(NC)nc(C#Cc4ccc(Cl)s4)cc31)[C@H](O)[C@@H]2O | SIGMAR1 | ligand displacement |  | radioligand |  |  | 1.04 µM
CCCC[C@H](NC(=O)[C@H](CCC(N)=O)NC(=O)[C@H](CO)NC(=O)[C@H](Cc1ccccc1)NC(=O)CCCCCN)C(=O)N[C@@H](CCCBr)B(O)O | Prostate-specific antigen | enzyme activity | inhibitor | fluorescence | pH 7.8 |  | 0.0723 µM
CN(Cc1ccc(NC(=O)C2=Cc3cc(-c4ccc(OCCCCCF)cc4)ccc3CCC2)cc1)C1CCOCC1 | SIGMAR1 | ligand displacement |  | radioligand |  |  | 0.32 µM
Nc1ccnc2ccccc12 | Alpha-2B adrenergic receptor (ADRA2B, Homo sapiens, UniProt P18089) | ligand displacement |  | radioligand |  | cell membranes | 53.8 µM
O=C(c1ccccc1)c1ccc(CNCCCN2C(=O)c3ccccc3C2=O)cc1 | TMEM97 | ligand displacement |  | radioligand |  | cell membranes | > 10 µM
CCCC[C@H](NC(=O)[C@H](CCC(N)=O)NC(=O)[C@H](CO)NC(=O)CCCCCN)C(=O)N[C@@H](Cc1ccccc1)B(O)O | Prostate-specific antigen | enzyme activity | inhibitor | fluorescence | pH 7.8 |  | 0.022 µM
